Experimental findings from ChEMBL document CHEMBL1122650, “Synthesis and central nervous system properties of 2-[(alkoxycarbonyl)amino]-4(5)-phenyl-2-imidazolines” (J Med Chem, 1984) are described below.

Active and inactive are the calls of the source. No cut-off for these calls is given here.

Series [1] is filed under the species Mus musculus. The experiment in a line: Compound was evaluated for maximal electroshock antagonism (MES) against mice. Type of series: functional. In a few lines:
(§1)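 Male HLa (ICR) BR mice, groups of eight to ten, dosed ip (aqueous solution) 15 min before transcorneal electroshock (50 mA, 0.2 s). End point: abolition of tonic hind-limb extension; quantal ED50 by Litchfield-Wilcoxon.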
On the technique in general: The maximal electroshock test induces tonic seizures with an electrical stimulus.

Series [2] is filed under the species Mus musculus. The experiment in a line: Mouse behavior activity was determined; S-D=Stimulant-Depressant. Format: functional, organism-based. In a few lines:
(§2)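 Male Simonsen (ICR) fBR mice, 18-24 g, groups of three, given 3, 10, 30, 100, 300 or 1000 mg/kg ip as aqueous solution and observed for behavioral profile; deaths followed up to 7 days.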

The species named for series [3] is Rattus norvegicus. The experiment in a line: Inhibition of the NE [3H]Norepinephrine uptake by rat brain slices In vitro. Type of series: functional.
The test system of series [4] is Mus musculus. The series is described as follows: Reserpine hypothermia antagonism in mouse administered perorally with 5 mg/kg of reserpine 2 hour prior to test compound administration. Format: functional. To be noted: route oral.
Series [5] is filed under the species Rattus norvegicus. The series is described as follows: Inhibition of the 5-HT [14C]5-HT uptake by rat brain slices In vitro. Format: functional. Summed up: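 Rat cerebral cortex slices, 5 mg tissue per mL Krebs-Henseleit buffer, incubated at 37 °C with [3H]NE or [14C]5-HT; blanks at 4 °C, undosed controls. Stopped after 20 min by filtration; slice radioactivity counted; IC50 from linear regression of uptake inhibition.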

For series [6], the species on record is Mus musculus. The series is described as follows: Evaluated for antagonism of reserpine induced hypothermia. Format: functional. In a few lines: (§3)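 Male HLa (ICR) BR mice, 18-24 g, in groups of eight; reserpine 5 mg/kg ip given 2 h before oral test compound as aqueous solution. Rectal temperature taken hourly; 1-4-h hypothermia assessed by analysis of variance.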

The species named for series [7] is Mus musculus. The series is described as follows: Inhibition of radioactive NE [3H]norepinephrine uptake into mouse heart. Type of series: functional. In a few lines: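 Mice dosed ip (aqueous solution) before iv [3H]NE; hearts removed 3 h after label, washed, weighed, dissolved in Protosol and counted as dpm per mg tissue. Dose-response from linear regression.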

The species named for series [8] is Mus musculus. The experiment in a line: Evaluated for antagonism of reserpine induced hypothermia;I= Inactive. Format: functional, organism-based. Summed up: as §3
The species named for series [9] is Mus musculus. The experiment in a line: Compound was evaluated for maximal electroshock antagonism (MES) against mice; Inactive. Type of series: functional, organism-based. In a few lines: as §1
The nature of series [10]: Lethal dose in mouse, in groups of ten. Type of series: toxicity, organism-based. To be noted: in vivo.
Series [11] is filed under the species Mus musculus. The experiment in a line: Mouse behavior activity was determined; Dwk=Depressant Weak. Type of series: functional, organism-based. In a few lines:
as §2

Series [12] can be described thus: HPLC capacity factor (k'). Format: ADME.
In series [13] the test system is Mus musculus. The experiment in a line: Compound was evaluated in vivo for reserpine hypothermia after oral administration in mouse. Minimum active dose was reported; Inactive. Type of series: functional, organism-based. In a few lines: as §3
For series [14], the species on record is Mus musculus. The experiment in a line: Righting ability was determined in mice before rapid rolling (unaroused). Format: functional. Summed up:
(§4)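 Male Simonsen (ICR) fBR mice, 18-24 g, groups of ten, dosed with aqueous compound. Righting ability checked before (unaroused) and after (aroused) rapid rolling in the hand; ED50 by Litchfield-Wilcoxon method.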

Series [15] is described as follows: Compound was evaluated for lethal dose in mouse in groups of ten (values in parentheses indicates 95% confidence limits). Type of series: toxicity, organism-based. Particulars: in vivo.
Series [16] is filed under the species Mus musculus. The experiment in a line: Righting ability was determined in mice […] rapid rolling (aroused). Format: functional. Summed up:
as §4

The species named for series [17] is Mus musculus. The experiment in a line: Compound was evaluated for maximal electroshock antagonism (MES) against mice (values in parentheses indicates 95% confidence limits). Format: functional. Summed up: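 Male HLa (ICR) BR mice, groups of eight to ten, given compound ip as aqueous solution 15 min before transcorneal electroshock (50 mA, 0.2 s). End point was abolition of tonic hind-limb extension; quantal ED50 derived by Litchfield-Wilcoxon.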

The species named for series [18] is Mus musculus. The series is described as follows: Mouse behavior activity was determined; D = Depressant. Type of series: functional, organism-based. Summed up: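 Male Simonsen (ICR) fBR mice (18-24 g) given 3, 10, 30, 100, 300 or 1000 mg/kg ip as aqueous solution and observed for behaviour in groups of three.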
Series [19] concerns Mus musculus. The series is described as follows: Compound was evaluated in vivo for reserpine hypothermia after oral administration in mouse. Minimum active dose was reported, with the percent reversal at 10 mg/kg in parenthesis. Type of series: functional. Summed up: (§5)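 Male HLa (ICR) BR mice (18-24 g), groups of eight, dosed ip with 5 mg/kg reserpine 2 h before oral test compound given as aqueous solution. Rectal temperature measured hourly; 1-4-h thermia assessed by analysis of variance.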

For series [20], the species on record is Mus musculus. The series is described as follows: Mouse behavior activity was determined; D=Depressant. Type of series: functional, organism-based. Summed up: as §2
The species named for series [21] is Mus musculus. The experiment in a line: Mouse behavior activity was determined; Dwk= Depressant Weak. Type of series: functional, organism-based. Summed up: as §2
For series [22], the species on record is Mus musculus. The series is described as follows: Mouse behavior activity was determined;D= Depressant. Type of series: functional, organism-based. Summed up: as §2
Series [23] is filed under the species Mus musculus. The series is described as follows: Mouse behavior activity was determined; Dwk= Depressant Weak. Format: functional, organism-based. In a few lines:
as §2

For series [24], the species on record is Mus musculus. The experiment in a line: Mouse behavior activity was determined; Inactive. Type of series: functional, organism-based. Summed up: as §2
For series [25], the species on record is Mus musculus. The series is described as follows: Compound was evaluated for antagonism of reserpine induced hypothermia;I= Inactive. Type of series: functional, organism-based. Summed up:
as §5

For series [26], the system named is Mus musculus. The experiment in a line: Evaluated in vivo for reserpine hypothermia after oral administration in mouse. Minimum active dose was reported; Inactive. Type of series: functional, organism-based. Summed up:
as §3

A word on the ED50: it is the midpoint of the dose-response relation. What is called IC50 is the concentration needed to halve the response being measured. Turning to `CN(C)CCCN1c2ccccc2CCc2ccccc21` [IMIPRAMINE], the ED50 was determined as 15 mg/kg in the series filed under Mus musculus [1] and 6.7 mg/kg in the series filed under Mus musculus [7]. Also, the Mouse behavior activity result in the series filed under Mus musculus [2] was “Stimulant”. The values for the IC50 in the series filed under Rattus norvegicus [3] and in the series filed under Rattus norvegicus [5] were 3.8 µM and 5.3 µM, respectively. In addition, in the series on Mus musculus [4], the Reserpine hypothermia came to 0.63 mg/kg. In the series listed under Mus musculus [6], this molecule returned an HYPO of less than 0.5 mg/kg.
For orientation: LD50 means the dose expected to kill half of the subjects tested. Turning to `COC(=O)NC1=NC(c2ccc([S+](C)[O-])cc2)CN1C` (centres undefined), the HYPO result in the series listed under Mus musculus [8] is “inactive”. In addition, the ED50 entry in the series listed under Mus musculus [9] and in the series on Mus musculus [13] was “inactive” each time. Further, the LD50 in series [10] was more than 1000 mg/kg. Further, in the series listed under Mus musculus [11], the Mouse behavior activity entry is recorded as “Depressant Weak”. In series [12], the “Log k'” value is -1.03.
In the case of `COC(=O)NC1=NC(c2c(Cl)cccc2Cl)CN1` (centres undefined), the ED50 entry in the series filed under Mus musculus [9] is “inactive”. The LD50 in [10] turned out to be 300 mg/kg. Moreover, the Mouse behavior activity entry in the series filed under Mus musculus [11] is given as “Depressant”. Moreover, the IC50 in the series filed under Rattus norvegicus [3] and in the series filed under Rattus norvegicus [5] was more than 100 µM throughout. This molecule also came in with a Reserpine hypothermia with Mus musculus [4] of 0.15 mg/kg. The “Log k'” value in series [12] is on record as 0.3. For the same molecule, the HYPO in the series filed under Mus musculus [6] was less than 0.5 mg/kg. For the same molecule, the ED50 in the series filed under Mus musculus [7] stood at 14.2 mg/kg.
Consider `CCC1(c2ccccc2)C(=O)NC(=O)NC1=O` [PHENOBARBITAL], for which the Loss of righting reflex was 60 mg/kg in the series listed under Mus musculus [14] and 107 mg/kg in the series filed under Mus musculus [16]. The LD50 in series [15] was found to be 222 mg/kg. Besides, the ED50 in the series filed under Mus musculus [17] worked out at 15 mg/kg; in the series with Mus musculus [19] it was 22 mg/kg. For the same molecule, the Mouse behavior activity result in the series filed under Mus musculus [18] is reported as “Depressant”.
In the series filed under Mus musculus [1], `COC(=O)NC1=NC(c2ccccc2Cl)CN1` (centres undefined) returned an ED50 of 50 mg/kg. For the same molecule, the Loss of righting reflex in the series listed under Mus musculus [14] worked out at 200 mg/kg. In series [10], the LD50 was determined as 500 mg/kg. Further, the Mouse behavior activity entry in the series listed under Mus musculus [20] is “Depressant”. The “Log k'” value in series [12] came out at 0.29.
In the case of `COC(=O)NC1=NC(c2cccc(Cl)c2)CN1` (centres undefined), it took a dose of 48 mg/kg to reach the 50% effect level in the series listed under Mus musculus [1] (ED50). In series [10], the LD50 amounted to 300 mg/kg. For the same molecule, the Mouse behavior activity entry in the series listed under Mus musculus [21] is given as “Depressant - weak”. Moreover, the “Log k'” value in series [12] is listed as 0.4.
In the series filed under Mus musculus [1], `COC(=O)NC1=NC(c2ccc(Cl)cc2)CN1C` (centres undefined) returned an ED50 of 66 mg/kg. Also, in the series listed under Mus musculus [22], the Mouse behavior activity entry was “Depressant”. Further, the LD50 in series [10] amounted to 200 mg/kg. For the same molecule, the “Log k'” value in [12] is recorded as 0.54. In the series on Mus musculus [13], the ED50 entry was “inactive”.
In the series listed under Mus musculus [1], `CCC(=O)NC1=NC(c2ccccc2)CN1` (centres undefined) yielded an ED50 of 75 mg/kg. The median lethal dose (LD50) in series [10] came to 500 mg/kg. For the same molecule, the Mouse behavior activity result in the series listed under Mus musculus [23] is “Depressant”. In addition, the “Log k'” value in series [12] was 0.17. This molecule also gave an HYPO in the series listed under Mus musculus [6] of more than 20 mg/kg.
Turning to `COC(=O)NC1=NC(c2ccc(O)cc2)CN1` (centres undefined), the ED50 result in the series listed under Mus musculus [9] is “inactive”. In series [10], the LD50 was found to be 700 mg/kg. For the same molecule, the Mouse behavior activity entry in the series filed under Mus musculus [24] is “inactive”.
As to `CNC1=Nc2ccc(Cl)cc2C(c2ccccc2)=[N+]([O-])C1` [CHLORDIAZEPOXIDE], the Loss of righting reflex in the series filed under Mus musculus [14] was 53 mg/kg; in the series listed under Mus musculus [16], 140 mg/kg. Moreover, the HYPO result in the series listed under Mus musculus [25] is “inactive”. Moreover, in [15], the median lethal dose (LD50) is 254 mg/kg. For the same molecule, the Mouse behavior activity result in the series listed under Mus musculus [18] is on record as “Depressant”. The ED50 with Mus musculus [19] came out at 5 mg/kg.
For `COC(=O)NC1=NC(c2ccc(CO)cc2)CN1C` (centres undefined), the ED50 entry in the series listed under Mus musculus [9] and with Mus musculus [26] was “inactive” throughout. For the same molecule, the LD50 in series [10] was more than 1000 mg/kg. In addition, the Mouse behavior activity result in the series listed under Mus musculus [24] was “inactive”. Further, the “Log k'” value in [12] is given as -0.76. This molecule also yielded an HYPO in the series filed under Mus musculus [6] of less than 0.5 mg/kg.
As to `COC(=O)NC1=NC(c2ccccc2[S+](C)[O-])CN1C` (centres undefined), in [12], the “Log k'” value was -0.87. In addition, the ED50 result in the series with Mus musculus [13] is “inactive”.
In the case of `CN1C(=O)CN=C(c2ccccc2)c2cc(Cl)ccc21` [DIAZEPAM], the Loss of righting reflex came out at 67 mg/kg in the series filed under Mus musculus [14] and 136 mg/kg in the series filed under Mus musculus [16]. Besides, the ED50 in the series listed under Mus musculus [17] worked out at 7 mg/kg; in the series with Mus musculus [19] it was 1 mg/kg. For the same molecule, the Mouse behavior activity result in the series filed under Mus musculus [18] is recorded as “Depressant”.
